The target of assay [1] is T1, Somatostatin receptor type 2 (Homo sapiens, UniProt P30874). Put plainly: Displacement of [125I]-[Leu8, DTrp22, Tyr25]SRIF28 from human sst2 receptor expressed in chinese hamster CCL39 cells by autoradiography. The format is cell-based. For orientation: In a radioligand displacement assay an active substance lowers the binding of a labelled ligand.
Assay [2] has as its target Somatostatin receptor type 1 (Homo sapiens, UniProt P30872). Put plainly: Displacement of [125I]-[Leu8, DTrp22, Tyr25]SRIF28 from human sst1 receptor expressed in CHOK1 cells by autoradiography. Type of assay: cell-based, CHO-K1.
Assay [3] deals with Somatostatin receptor type 3 (Homo sapiens, UniProt P32745). As to the kind of experiment: Displacement of [125I]-[Leu8, DTrp22, Tyr25]SRIF28 from human sst3 receptor expressed in chinese hamster CCL39 cells by autoradiography. The format is cell-based.
Chain of Somatostatin receptor type 3 (P32745 whole entry): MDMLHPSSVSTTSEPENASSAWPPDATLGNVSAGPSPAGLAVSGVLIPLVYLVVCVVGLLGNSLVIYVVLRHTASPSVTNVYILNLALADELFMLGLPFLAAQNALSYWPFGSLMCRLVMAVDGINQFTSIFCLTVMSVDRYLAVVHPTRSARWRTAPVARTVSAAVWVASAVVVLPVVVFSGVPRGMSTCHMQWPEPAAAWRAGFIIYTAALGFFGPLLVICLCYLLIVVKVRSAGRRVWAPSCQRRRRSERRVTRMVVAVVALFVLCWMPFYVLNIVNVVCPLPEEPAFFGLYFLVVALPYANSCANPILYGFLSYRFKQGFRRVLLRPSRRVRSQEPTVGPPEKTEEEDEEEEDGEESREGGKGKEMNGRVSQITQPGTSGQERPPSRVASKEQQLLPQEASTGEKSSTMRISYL
Assay [4] deals with Somatostatin receptor type 5 (Homo sapiens, UniProt P35346). As to the kind of experiment: Displacement of [125I]-[Leu8, DTrp22, Tyr25]SRIF28 from human sst5 receptor expressed in CHOK1 cells by autoradiography. Type of assay: cell-based, CHO-K1.
Chain of Somatostatin receptor type 5 (P35346 whole entry): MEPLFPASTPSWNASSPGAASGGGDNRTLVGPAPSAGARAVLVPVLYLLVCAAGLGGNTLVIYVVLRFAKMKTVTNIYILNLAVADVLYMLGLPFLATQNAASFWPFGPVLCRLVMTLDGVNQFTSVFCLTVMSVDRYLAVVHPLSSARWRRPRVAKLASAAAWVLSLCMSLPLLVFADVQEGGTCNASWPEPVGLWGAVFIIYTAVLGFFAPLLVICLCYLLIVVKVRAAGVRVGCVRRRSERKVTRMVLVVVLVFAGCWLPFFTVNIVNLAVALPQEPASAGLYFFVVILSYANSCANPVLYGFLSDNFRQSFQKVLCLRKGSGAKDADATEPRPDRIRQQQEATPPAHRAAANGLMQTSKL
The target in assay [5] is Somatostatin receptor type 4 (Homo sapiens, UniProt P31391). As to the kind of experiment: Displacement of [125I]-[Leu8, DTrp22, Tyr25]SRIF28 from human sst4 receptor expressed in chinese hamster CCL39 cells by autoradiography. The format is cell-based.
Chain of Somatostatin receptor type 4 (P31391 whole entry): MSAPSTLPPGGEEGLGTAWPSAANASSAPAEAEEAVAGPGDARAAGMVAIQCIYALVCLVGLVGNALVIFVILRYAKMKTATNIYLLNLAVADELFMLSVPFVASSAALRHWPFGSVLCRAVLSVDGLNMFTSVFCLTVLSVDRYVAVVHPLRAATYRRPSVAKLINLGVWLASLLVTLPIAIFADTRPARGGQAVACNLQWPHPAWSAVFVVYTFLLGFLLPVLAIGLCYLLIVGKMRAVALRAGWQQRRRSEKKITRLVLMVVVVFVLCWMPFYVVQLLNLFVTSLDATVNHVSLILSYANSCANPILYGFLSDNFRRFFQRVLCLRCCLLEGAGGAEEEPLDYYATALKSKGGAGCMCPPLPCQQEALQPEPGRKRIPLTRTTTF
Assay [6] concerns the target T1, Somatostatin receptor type 2. As to the kind of experiment: Agonist activity at T7-tagged human sst2 receptor expressed in HEK293 cells at 100 to 10000 nM. The format is functional, cell-based. Summed up: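 Immunofluorescence microscopy internalization in HEK-sst2 cells. Agonist mode: peptides at 100 nM to 10,000 nM. Antagonist mode: 100 nM [Tyr3]-octreotide with 100-fold excess of peptide. Treatment 30 min at 37 °C, 5% CO2 in growth medium, then staining with polyclonal sst2-specific R2-88 antibody; n ≥ 2.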

Active and inactive are the calls of the source. The calls are words filed in the database; no cut-off is given here.

Chain of Somatostatin receptor type 1 (P30872 whole entry): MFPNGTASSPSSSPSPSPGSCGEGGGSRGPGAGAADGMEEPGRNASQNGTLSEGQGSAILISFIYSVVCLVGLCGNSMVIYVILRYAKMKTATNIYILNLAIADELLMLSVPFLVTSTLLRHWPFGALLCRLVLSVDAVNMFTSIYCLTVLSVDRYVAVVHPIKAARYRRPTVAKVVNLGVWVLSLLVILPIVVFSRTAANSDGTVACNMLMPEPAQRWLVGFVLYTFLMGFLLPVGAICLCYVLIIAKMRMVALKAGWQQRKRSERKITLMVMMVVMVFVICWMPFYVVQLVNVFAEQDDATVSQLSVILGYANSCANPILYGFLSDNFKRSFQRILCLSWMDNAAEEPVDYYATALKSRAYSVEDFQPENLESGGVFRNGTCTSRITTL
T1 sequence (P30874 whole entry): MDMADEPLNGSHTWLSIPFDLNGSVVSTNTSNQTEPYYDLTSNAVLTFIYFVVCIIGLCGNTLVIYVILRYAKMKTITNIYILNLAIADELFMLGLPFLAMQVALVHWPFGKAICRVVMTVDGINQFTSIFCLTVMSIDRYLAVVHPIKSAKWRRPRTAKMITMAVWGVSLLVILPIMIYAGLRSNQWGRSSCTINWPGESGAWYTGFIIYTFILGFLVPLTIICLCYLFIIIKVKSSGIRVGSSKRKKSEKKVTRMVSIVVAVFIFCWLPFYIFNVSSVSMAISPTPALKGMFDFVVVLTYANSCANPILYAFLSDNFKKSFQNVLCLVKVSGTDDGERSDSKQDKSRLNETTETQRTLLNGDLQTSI

Take `C[C@@H](O)[C@@H]1NC(=O)[C@H](CCCCN)NC(=O)[C@@H](Cc2c[nH]c3ccccc23)NC(=O)[C@H](Cc2ccc(O)cc2)NC(=O)[C@H](NC(=O)[C@@H](N)Cc2ccc(Cl)cc2)CCSSCC[C@@H](C(=O)N[C@@H](Cc2ccc3ccccc3c2)C(N)=O)NC1=O`: the IC50 (as a rule, the concentration at which inhibition is half-maximal) in assay [1] was found to be 267 nM; in assay [2] it was 763 nM; in assay [3], 359 nM; in assay [4], 199 nM; in assay [5], 174 nM.

As to `C[C@@H](O)[C@H](NC(=O)[C@@H]1CCSSCC[C@H](NC(=O)[C@H](N)Cc2ccccc2)C(=O)N[C@@H](Cc2ccccc2)C(=O)N[C@H](Cc2c[nH]c3ccccc23)C(=O)N[C@@H](CCCCN)C(=O)N[C@@H]([C@@H](C)O)C(=O)N1)C(N)=O`, the IC50 in assay [1] is 4.9 nM; in assay [2], over 1000 nM; in assay [3], 452 nM; in assay [4] it was 109 nM; in assay [5], 115 nM.

For the compound `C[C@@H](O)[C@H](NC(=O)[C@@H]1CSSC[C@H](NC(=O)[C@H](N)Cc2ccccc2)C(=O)N[C@@H](Cc2ccccc2)C(=O)N[C@H](Cc2c[nH]c3ccccc23)C(=O)N[C@@H](CCCCN)C(=O)N[C@@H]([C@@H](C)O)C(=O)N1)C(N)=O`, the IC50 in assay [1] was 1.9 nM; in assay [2], over 1000 nM; in assay [3], 39 nM; in assay [5] it was over 1000 nM. For the same compound, the outcome in assay [6] was Active.

Turning to `C[C@@H](O)[C@H](NC(=O)[C@H]1CCSSCC[C@@H](NC(=O)[C@H](N)Cc2ccccc2)C(=O)N[C@@H](Cc2ccccc2)C(=O)N[C@H](Cc2c[nH]c3ccccc23)C(=O)N[C@@H](CCCCN)C(=O)N[C@@H]([C@@H](C)O)C(=O)N1)C(N)=O`, the result in assay [6] was Active.

For `C[C@@H](O)[C@H](NC(=O)[C@@H]1NC(=O)[C@H]([C@@H](C)O)NC(=O)[C@H](CCCCN)NC(=O)[C@@H](Cc2c[nH]c3ccccc23)NC(=O)[C@H](Cc2ccccc2)NC(=O)[C@H](NC(=O)[C@H](N)Cc2ccccc2)SS1)C(N)=O`, the IC50 in assay [1] is 337 nM; in assay [2], over 1000 nM; in assay [3], over 1000 nM; in assay [4], over 1000 nM; in assay [5], 214 nM.

(Values after ChEMBL document CHEMBL1150261, “Ring size in octreotide amide modulates differently agonist versus antagonist binding affinity and selectivity” (J Med Chem, 2008).)
